The values below come from ChEMBL document CHEMBL2016530, “Synthesis and biological evaluation of pyrethroid insecticide-derivatives as a chemical inducer for Bdnf mRNA expression in neurons” (Bioorg Med Chem, 2012).

Common to all, as to type: functional
Test [1] relates to Cortical neurone. The experiment in a line: Increase in BDNF eIV-IX mRNA expression in rat cortical neurons at 10 uM after 3 hrs by RT-PCR analysis. The essentials:
(§1)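 Primary cortical neurons from E17 Sprague–Dawley rat embryos, seeded at 2.5 × 10⁶ cells per polyethylenimine-coated 35 mm dish. Compound added for 3 h (time course 0–24 h at 10 µM). Total RNA extracted with acid guanidine phenol-chloroform and DNase I-treated, then reverse transcribed. Bdnf exon IV-IX mRNA measured by real-time PCR against plasmid standard curves and normalized to Gapdh. Reported as ratio to untreated control; n = 3–4.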

For test [2], the system named is Cortical neurone. Description: Increase in BDNF eIV-IX mRNA expression in rat cortical neurons after 3 hrs by RT-PCR analysis. The essentials: as §1
The test system of test [3] is Cortical neurone. Description: Increase in neurite crossings in rat cortical neurons at 1 uM after 6 hrs by Sholl analysis. The essentials:
(§2)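 E17 rat cortical neurons transfected with a GFP expression vector by calcium phosphate at 4 days in culture. At day 6, treated for 6 h, then fixed in 4% formaldehyde/4% sucrose and immunostained for GFP and MAP2. Sholl analysis counted neurite intersections with concentric circles of 20–200 µm radius at 20 µm intervals around the cell body. Cells were not preselected; n = 3.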

In test [4] the test system is Cortical neurone. Description: Increase in neurite length in rat cortical neurons at 1 uM after 6 hrs by anti-GFP and anti-MAP2-based fluorescence microscopy. The essentials: (§3)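 E17 rat cortical neurons GFP-transfected at 4 days in culture, drug-treated for 6 h at day 6, then fixed and stained with anti-GFP/anti-MAP2 and Alexa488/594 secondaries plus DAPI. Under fluorescence microscopy, all neurites arising from the cell body were traced within a 400 µm diameter and their total length measured; n = 3.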

The subject of test [5] is Cortical neurone. Description: Increase in BDNF eIV-IX mRNA expression in rat cortical neurons at 1 uM after 3 hrs by RT-PCR analysis. The essentials:
as §1

The test system of test [6] is Cortical neurone. Description: Increase in neurite crossings in rat cortical neurons at 10 uM after 6 hrs by Sholl analysis. The procedure, abridged:
as §2

Test [7] deals with Cortical neurone. Description: Increase in BDNF eIV-IX mRNA expression in rat cortical neurons at 10 uM after 3 hrs by RT-PCR analysis in presence of ERK1/2 inhibitor U0126.
In test [8] the test system is Cortical neurone. The experiment in a line: Increase in BDNF eIV-IX mRNA expression in rat cortical neurons at 10 uM up to 24 hrs by RT-PCR analysis. The essentials:
as §1

The subject of test [9] is Cortical neurone. The experiment in a line: Increase in BDNF eIV-IX mRNA expression in rat cortical neurons at 10 uM after 3 hrs by RT-PCR analysis in presence of L-type voltage calcium channel blocker nicradipine.
Test [10] has as its system Cortical neurone. Description: Increase in BDNF eIV-IX mRNA expression in rat cortical neurons at 10 uM by RT-PCR analysis. The following applies: TDE = time-dependent effect. The essentials:
as §1

For test [11], the system named is Cortical neurone. Description: Increase in BDNF eIV-IX mRNA expression in rat cortical neurons at 10 uM at 6 hrs by RT-PCR analysis. The essentials:
as §1

Test [12] deals with Cortical neurone. The experiment in a line: Increase in BDNF eIV-IX mRNA expression in rat cortical neurons at 10 uM after 3 hrs by RT-PCR analysis in presence of NMDA receptor antagonist APV.
For test [13], the system named is Cortical neurone. Description: Increase in neurite length in rat cortical neurons at 10 uM after 6 hrs by anti-GFP and anti-MAP2-based fluorescence microscopy. The procedure, abridged: as §3
For test [14], the system named is Cortical neurone. The experiment in a line: Increase in BDNF eIV-IX mRNA expression in rat cortical neurons at 10 uM after 3 hrs by RT-PCR analysis in presence of VSSC antagonist TTX.

Structures are written as SMILES. The source made the active and inactive calls. The calls are words filed in the database; no cut-off is given here.

In the case of `CC#C[C@@H](OC(=O)[C@@H]1[C@H](C=C(Br)Br)C1(C)C)c1cccc(Oc2ccccc2)c1`, the result in the test on Cortical neurone [1] was Active.

`CC1(C)[C@H](C(=O)O[C@H](C#CCl)c2cccc(Oc3ccccc3)c2)[C@@H]1C=C(Br)Br`: the Activity result with Cortical neurone [2] was “Dose-dependent effect”. Also, in the test with Cortical neurone [1], the outcome was Active.

For `CC1(C)[C@H](C(=O)O[C@H](C#N)c2cccc(Oc3ccccc3)c2)[C@@H]1C=C(Br)Br`, the outcome with Cortical neurone [1], in the test on Cortical neurone [3], in the test with Cortical neurone [4] and in the test on Cortical neurone [5] was Active.

Consider `CC1(C)[C@H](C(=O)O[C@H](C#CBr)c2cccc(Oc3ccccc3)c2)[C@@H]1C=C(Br)Br`, for which, in the test on Cortical neurone [2], the Activity entry is “Dose-dependent effect”. The result in the test on Cortical neurone [1] was Active.

In the case of `CC1(C)[C@H](C(=O)O[C@H](C#CCC(F)(F)F)c2cccc(Oc3ccccc3)c2)[C@@H]1C=C(Br)Br`, in the test with Cortical neurone [1], the outcome was Active.

On to `CCC#C[C@@H](OC(=O)[C@@H]1[C@H](C=C(Br)Br)C1(C)C)c1cccc(Oc2ccccc2)c1`, for which, in the test on Cortical neurone [1], the outcome was Active.

Turning to `CC1(C)[C@H](C(=O)O[C@H](C#CI)c2cccc(Oc3ccccc3)c2)[C@@H]1C=C(Br)Br`, the Activity result with Cortical neurone [2] is “Dose-dependent effect”. In the test with Cortical neurone [1], the result was Active.

Regarding `C#C[C@@H](OC(=O)[C@@H]1[C@H](C=C(Br)Br)C1(C)C)c1cccc(Oc2ccccc2)c1`, the result in the test on Cortical neurone [1], with Cortical neurone [6], with Cortical neurone [8], in the test with Cortical neurone [12] and in the test with Cortical neurone [13] was Active. Besides, the outcome in the test on Cortical neurone [7], in the test with Cortical neurone [9], in the test on Cortical neurone [11] and with Cortical neurone [14] was inactive. Besides, the Activity result in the test with Cortical neurone [10] was “tde”.
